OX1R antag-1: antagonists of human orexin 1 receptor (OX1R); Orexin/Hypocretin receptor type 1 (Homo sapiens), O43613; inhibition, % at 6.6 µM; OX1R-expressing cells, FRET antagonist read-out; 330,000 tested, 1.8% active; in the data active = inhibition mostly above about 38%, no sharp cut-off; inactive = mostly below about 40%
TAAR1 antagonist: human TAAR1 antagonists, primary screen, Fluo-8 calcium fluorescence, CHO RD-HGA16 cells; antagonist; inhibition, % at 3 µM; 360,000 tested, 1.5% active;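 active = inhibition above a per-plate cutoff, the mean inhibition of test compounds on that plate plus 3 SD, cut at about 49% in these data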
Target sequence (Q96RJ0 whole entry, looked up): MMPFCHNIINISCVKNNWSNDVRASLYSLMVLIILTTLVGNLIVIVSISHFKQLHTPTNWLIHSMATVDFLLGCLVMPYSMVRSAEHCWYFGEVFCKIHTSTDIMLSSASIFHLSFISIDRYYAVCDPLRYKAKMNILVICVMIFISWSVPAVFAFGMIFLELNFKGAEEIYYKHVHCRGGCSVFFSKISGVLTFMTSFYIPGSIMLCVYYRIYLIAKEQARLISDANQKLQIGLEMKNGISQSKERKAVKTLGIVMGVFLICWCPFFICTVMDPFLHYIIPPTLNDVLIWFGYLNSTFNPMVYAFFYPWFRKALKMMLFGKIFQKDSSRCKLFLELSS
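Assay system: RD-HGA16 CHO cells with stable hTAAR1 and Gα16 / Reagent: EC80 β-phenethylamine stimulus / Doses: 3 µM, single point / Timing: dye loading 75 min at 37 °C, then 30 min room temperature / Measured by: Fluo-8 intracellular calcium dye fluorescence, real-time kinetic reads / Controls: vehicle wells and EC80 agonist wells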
TAAR1 ag: human TAAR1 agonists, primary screen, Fluo-8 calcium fluorescence, CHO RD-HGA16 cells; vehicle wells 0%, saturating PEA agonist 100%; 360,000 tested, 0.99% active; AID 624467, 2012; activation, % at 3 µM; Trace amine-associated receptor 1 (Homo sapiens), Q96RJ0;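 active = activation above the mean activation of all test compounds in the run plus 3 SD, cut at about 38% in these data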
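Test system: RD-HGA16 (CHO) cells co-expressing Gα16 and hTAAR1; dosing: one-point dosing at 3 µM (nominal); timing: 17-24 h seeding, 75 min 37 °C dye, 30 min RT; signal: kinetic Fluo-8 calcium fluorescence; read-out basis: % activation relative to PEA EC100 response; controls: DMSO and PEA EC100; replicates: n 1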
OX1R antag-2: OX1R (HCRTR1) antagonists, primary screen, fluorescence, CHO/OX1R cells, Fluo-8 calcium, orexin A; 330,000 tested, 0.43% active; Fluo-8 calcium fluorescence; inhibition, % at 5 µM;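 active = inhibition above its plate's threshold, mean inhibition of all tested compounds on the plate plus 3 SD, cut at about 37% in these data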
CHO parental Ca: ATP-evoked calcium signal inhibitors, parental CHO, primary screen, counter-screen for OX1R antagonist project, cell-based, fluorescence, Fluo-8 calcium dye | inhibition, % at 5.6 µM | 330,000 tested, 0.63% active | parental CHO-K1, ATP-induced calcium, Fluo-8 fluorescence;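 active = inhibition above that plate's mean sample inhibition plus 3 SD, cut at about 26% in these data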
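Assay system – parental CHO cells · Reagent – ATP stimulus · Detection – intracellular calcium via Fluo-8 no-wash fluorescent dye · Evaluation – percent inhibition of ATP-evoked calcium rise, normalized to controls · Controls – ATP wells versus no-ATP DMSO wells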
GPR7 antagonist: GPR7 receptor antagonists, primary screen, cell-based, fluorescence, single concentration; Neuropeptides B/W receptor type 1 (Homo sapiens), P48145; GPR7-expressing cells, fluorescence antagonist assay; inhibition, % at 4.4 µM; 290,000 tested, 1.1% active; AID 1861, 2009; in the data active = inhibition above about 16%, passing the limit was not always enough;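 note: cells stimulated with the agonist NPW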
Target sequence (P48145 whole entry, looked up): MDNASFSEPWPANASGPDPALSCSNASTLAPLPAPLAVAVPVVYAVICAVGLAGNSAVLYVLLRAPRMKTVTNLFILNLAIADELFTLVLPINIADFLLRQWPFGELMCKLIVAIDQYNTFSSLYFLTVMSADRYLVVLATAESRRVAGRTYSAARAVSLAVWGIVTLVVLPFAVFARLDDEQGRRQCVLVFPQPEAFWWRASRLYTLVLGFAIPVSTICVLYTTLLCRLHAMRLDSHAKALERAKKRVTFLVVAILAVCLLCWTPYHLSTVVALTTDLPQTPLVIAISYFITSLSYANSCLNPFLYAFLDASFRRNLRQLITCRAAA
TAAR1 nonsel count: nonselective antagonists in TAAR1 counter-screen cells, counter-screen for hTAAR1 antagonist project, cell-based, fluorescence, calcium. inhibition, % at 3 µM. shares compounds with TAAR1 antagonist. 2,400 tested, 77% active. counterscreen cell line, antagonist mode; in the data active = inhibition above about 22%;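 note: CHO-Ga16 host cells stimulated with ATP at an EC80 level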
TAAR1 ant conf: human TAAR1 antagonists, retest of hits, confirmation, cell-based, fluorescence | shares compounds with TAAR1 antagonist | TAAR1-expressing cells, fluorescence antagonist read-out | inhibition, % at 3 µM | 2,400 tested, 40% active | AID 651785, 2012; in the data active = inhibition above about 49%;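 note: CHO-Ga16 host cells challenged with agonist PEA near its EC80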
Ga16 ag counter: calcium activation in Ga16-expressing cells, counter-screen for TAAR1 antagonist project, cell-based, fluorescence; activation, % at 3 µM; AID 651953, 2012; 2,400 tested, 18% active; agonist counterscreen; shares compounds with TAAR1 antagonist; in the data active = activation above about 12%
TAAR1 ag counter: TAAR1 activation by candidate antagonists – cell-based, fluorescence, counter-screen for TAAR1 antagonist project | shares compounds with TAAR1 antagonist | hTAAR1 cell line, agonist mode | activation, % at 3 µM | 2,400 tested, 2% active | AID 651955, 2012; in the data active = activation above about 37%;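 note: CHO cells stably expressing TAAR1 with calcium dye readout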
Hits are given with their value; - = inactive; . = not tested or not shown. This is a sample that favours compounds with a hit; in the whole collection about 4.6% have one here.

SMILES | OX1R antag-1 | TAAR1 antagonist | TAAR1 ag | OX1R antag-2 | CHO parental Ca | GPR7 antagonist | TAAR1 nonsel count | TAAR1 ant conf | Ga16 ag counter | TAAR1 ag counter
Cc1ccc(CNC(=O)c2ccc(COc3ccccc3)cc2)cc1 | - | 53 | - | - | - | - | - | - | - | -
CCOc1cc(/C=C(/C#N)c2nc3ccccc3[nH]2)ccc1Oc1ccc([N+](=O)[O-])cn1 | - | 65 | - | - | - | - | 54 | 66 | - | -
c1ccc(Oc2ccc(-n3cnnn3)cc2)cc1 | - | 105 | - | - | - | - | - | - | - | -
COc1cc(/C=C2/C(=N)N3C=CSC3=NC2=O)ccc1OCCCOc1ccccc1C | - | 64 | - | - | - | - | 26 | - | - | -
Cc1coc2c(C)c3oc(=O)c(CC(=O)N[C@@H](CC(C)C)C(=O)O)c(C)c3cc12 | - | - | - | - | - | - | . | . | . | .
COc1ccc(-c2cc(C(=O)N(C)CC(=O)Nc3cccc(F)c3)c3ccccc3n2)cc1 | - | 82 | - | - | - | . | 41 | 61 | - | -
Cc1ccc(/C=C2\SC(=S)N(CCC(=O)NNC(=O)c3ccncc3)C2=O)cc1 | - | - | - | - | - | - | . | . | . | .
CCN1CCN(C(=O)CN(c2ccc(F)c(Cl)c2)S(C)(=O)=O)CC1 | - | - | - | - | - | - | . | . | . | .
CCCCn1c(N)c(N(Cc2ccccc2OC)C(=O)COc2ccc(F)cc2Cl)c(=O)[nH]c1=O | - | - | - | - | - | - | . | . | . | .
Cc1cc(/C=N/NC(N)=S)c(C)n1-c1ccc(Cl)cc1 | - | 84 | - | - | - | - | - | 83 | 16 | -
CCCn1c(SCC(=O)NCCc2ccccc2)nnc1-c1ccccn1 | - | - | - | - | - | - | . | . | . | .
CCOC(=O)Cc1ccc(Nc2nc(NCc3cccs3)nc3ccsc23)cc1 | . | 76 | - | . | . | . | 42 | - | - | -
O=C(CCCO)NNc1c2ccccc2nc2ccccc12 | - | - | - | - | - | - | . | . | . | .
O=C(c1ccc(CS(=O)Cc2ccc(Cl)cc2)o1)N1CCN(c2ccc(F)cc2)CC1 (stereo not given) | - | 72.3 | - | - | - | - | - | - | - | -
CCCOc1ccc(-c2csc3nc[nH]c(=O)c23)cc1 | - | - | - | - | - | - | . | . | . | .
COc1ccccc1N1CCN(C(=O)c2sc3nc(C)nc(N4CCN(c5ccccn5)CC4)c3c2C)CC1 | - | 55 | - | - | - | - | - | - | - | -
CC1(c2nnc(-c3ccccc3)o2)CC(c2c(Cl)cccc2Cl)=NO1 (stereo not given) | - | 70 | - | - | - | . | 23 | 53 | - | -
Cn1cccc1/C=N/NC(=O)CSc1nc2ccccc2[nH]1 | - | - | - | - | - | - | . | . | . | .
CCN(C(=O)c1ccc(S(=O)(=O)N2CCOCC2)cc1)C1CCS(=O)(=O)C1 (stereo not given) | . | - | - | . | . | . | . | . | . | .
COC(=O)[C@]12CCCCC=C1N(Cc1cccc3ccccc13)C(=O)[C@H](CC(=O)N1CCCCC1)C2 | . | 62 | - | . | . | . | 22 | - | - | -
CC(C)(C)OC(=O)N1CCC(CNC(=O)c2cccs2)CC1 | - | - | - | - | - | - | . | . | . | .
CC(NC(=O)Nc1cccc(Cl)c1)C(c1cccs1)N1CCCC1 (stereo not given) | - | - | - | - | - | - | . | . | . | .
CCOc1cc(/C=C2\SC(=N)N(c3nccs3)C2=O)ccc1OCCN1CCOCC1 | - | - | - | - | - | - | . | . | . | .
O=C1C=CC(O)C2(CO)OC12 (stereo not given) | . | - | - | . | . | . | . | . | . | .
N#C/C(=C\c1ccc([N+](=O)[O-])o1)c1nc2ccccc2[nH]1 | - | 66 | - | - | - | - | 49 | 61 | 20 | -
SMILES | OX1R antag-1 | TAAR1 antagonist | TAAR1 ag | OX1R antag-2 | CHO parental Ca | GPR7 antagonist | TAAR1 nonsel count | TAAR1 ant conf | Ga16 ag counter | TAAR1 ag counter
CC(=O)c1ccccc1NC(=O)COC(=O)c1cc(C)oc1C | - | 54 | - | - | - | . | - | - | - | -
CC(=O)Nc1ccc(NC2=C(Cl)C(=O)c3ccccc3C2=O)cc1 | . | 65 | - | . | . | - | 40 | - | - | -
CC(C)C1C(=O)N(Cc2cn(CCC3OCCO3)nn2)CCS(=O)(=O)N1Cc1ccc(-c2ccc(Cl)cc2)cc1 (stereo not given) | . | 53 | - | . | . | . | 30 | - | - | -
N#C/C(=C\c1ccc(Sc2ccccc2)o1)c1nc2ccccc2[nH]1 | - | - | - | - | - | - | . | . | . | .
CCOC(=O)N/N=C/c1c(C)c(C(=O)c2ccc(F)cc2)n2ccccc12 | - | 68 | - | - | - | - | 22 | - | - | -
COc1ccc(Cc2nnc(NC(=O)Cc3cccs3)s2)cc1OC | - | 57.4 | - | - | - | - | - | - | - | -
O=C1NC2(CCCCC2)C(=O)N1CC(=O)N(Cc1ccccc1)c1ccccc1 | - | - | - | - | - | - | . | . | . | .
O=C(CCCSCCCC(=O)NN=Cc1ccccc1)NN=Cc1ccccc1 | . | 66 | - | . | . | . | 43 | 56 | - | 44
O=C(Nc1cccc2ccccc12)c1ccc(Br)o1 | . | - | - | . | . | - | . | . | . | .
CSc1ccc(CCNC(=O)c2ccc(CS(=O)Cc3ccc(Cl)cc3)o2)cc1 (stereo not given) | - | 53 | - | - | - | - | 32 | - | - | -
O=C(Nc1nc(-c2cc(F)ccc2F)cs1)c1cccc(N2C(=O)CCC2=O)c1 | - | 75 | - | - | - | . | 48 | 60 | 22 | -
O=C(NCCN1CCOCC1)c1ccc(=O)n(Cc2ccc(Cl)cc2)c1 | - | 105.4 | - | - | - | - | - | - | - | -
O=C(CCl)Nc1ncc(S(=O)(=O)c2ccc([N+](=O)[O-])cc2)s1 | - | - | - | - | - | . | . | . | . | .
CCN(CC)c1ccc(S(=O)(=O)N(CC)CC)cc1NC(=O)c1cccnc1 | - | - | - | - | - | - | . | . | . | .
